In assay [1] the target is T1, Glucocorticoid receptor (Homo sapiens) (UniProt P04150).
T1 sequence (whole entry): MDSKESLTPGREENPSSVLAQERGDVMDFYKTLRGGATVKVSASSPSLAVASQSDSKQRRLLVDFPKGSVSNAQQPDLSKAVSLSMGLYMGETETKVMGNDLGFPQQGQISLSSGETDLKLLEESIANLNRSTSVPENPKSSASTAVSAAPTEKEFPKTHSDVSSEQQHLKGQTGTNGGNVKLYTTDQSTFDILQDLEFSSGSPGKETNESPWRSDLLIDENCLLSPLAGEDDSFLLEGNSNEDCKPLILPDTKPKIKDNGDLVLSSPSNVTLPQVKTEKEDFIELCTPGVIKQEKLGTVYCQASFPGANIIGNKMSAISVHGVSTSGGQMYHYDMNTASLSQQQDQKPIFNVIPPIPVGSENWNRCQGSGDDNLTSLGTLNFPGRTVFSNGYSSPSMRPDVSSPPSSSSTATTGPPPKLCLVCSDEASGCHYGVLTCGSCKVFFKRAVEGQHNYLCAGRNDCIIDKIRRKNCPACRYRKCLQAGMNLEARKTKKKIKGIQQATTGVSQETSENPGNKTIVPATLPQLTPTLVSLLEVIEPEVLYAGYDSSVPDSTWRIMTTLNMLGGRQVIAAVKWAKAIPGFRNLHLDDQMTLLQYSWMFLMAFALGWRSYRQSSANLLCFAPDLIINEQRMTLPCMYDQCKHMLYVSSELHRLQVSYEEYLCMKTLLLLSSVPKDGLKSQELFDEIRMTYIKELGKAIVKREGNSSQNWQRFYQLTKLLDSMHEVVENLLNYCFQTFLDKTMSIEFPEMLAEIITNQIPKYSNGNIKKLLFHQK
Briefly: Transrepression activity at glucocorticoid receptor in human fibroblasts assessed as inhibition of IL-1-induced IL-6 production at 2 uM after 18 to 24 hrs relative to dexomethasone. In a few lines: (§1)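 Human foreskin fibroblasts grown in Iscove's medium with 10% charcoal/dextran-treated FBS, plated at 20000/well two days before. Medium replaced, then compound (0.4% DMSO final) and recombinant human IL-1 (1 ng/mL final) added. 18–24 h at 37 °C; IL-6 in medium quantified by electrochemiluminescence, DELFIA or ELISA. IC50 by four-parameter fit of duplicate 11-point curves. Efficacy relative to dexamethasone (100%); top concentration 2 μM.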

Assay [2] concerns the target T1, Glucocorticoid receptor (Homo sapiens). Briefly: Agonist activity at glucocorticoid receptor in human HeLa cells transfected with luciferase gene linked to MMTV promoter assessed as induction of luciferase transactivation activity at 2 uM after 6 hrs by luminescence assay. The format is cell-based. In a few lines:
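HeLa cells stably carrying an MMTV-luciferase construct, plated the day before at 25000/well in DMEM with 3% FBS. Medium replaced, then compound added (0.2% DMSO final); 1 μM dexamethasone wells = 100% induction, vehicle = background. Incubated 6 h at 37 °C, 5% CO2. Luminescence read after lysis; activation expressed as % of positive control. Top concentration 2 μM.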

Assay [3] addresses T2, Glucocorticoid receptor (Homo sapiens, UniProt P04150).
T2 sequence (P04150 whole entry): T1 sequence (whole entry)
Put plainly: Transrepression activity at glucocorticoid receptor in human fibroblasts assessed as inhibition of IL-1-induced IL-6 production after 18 to 24 hrs. In a few lines: as §1

The target of assay [4] is T3, Mineralocorticoid receptor (Homo sapiens, UniProt P08235).
T3 sequence (P08235 whole entry): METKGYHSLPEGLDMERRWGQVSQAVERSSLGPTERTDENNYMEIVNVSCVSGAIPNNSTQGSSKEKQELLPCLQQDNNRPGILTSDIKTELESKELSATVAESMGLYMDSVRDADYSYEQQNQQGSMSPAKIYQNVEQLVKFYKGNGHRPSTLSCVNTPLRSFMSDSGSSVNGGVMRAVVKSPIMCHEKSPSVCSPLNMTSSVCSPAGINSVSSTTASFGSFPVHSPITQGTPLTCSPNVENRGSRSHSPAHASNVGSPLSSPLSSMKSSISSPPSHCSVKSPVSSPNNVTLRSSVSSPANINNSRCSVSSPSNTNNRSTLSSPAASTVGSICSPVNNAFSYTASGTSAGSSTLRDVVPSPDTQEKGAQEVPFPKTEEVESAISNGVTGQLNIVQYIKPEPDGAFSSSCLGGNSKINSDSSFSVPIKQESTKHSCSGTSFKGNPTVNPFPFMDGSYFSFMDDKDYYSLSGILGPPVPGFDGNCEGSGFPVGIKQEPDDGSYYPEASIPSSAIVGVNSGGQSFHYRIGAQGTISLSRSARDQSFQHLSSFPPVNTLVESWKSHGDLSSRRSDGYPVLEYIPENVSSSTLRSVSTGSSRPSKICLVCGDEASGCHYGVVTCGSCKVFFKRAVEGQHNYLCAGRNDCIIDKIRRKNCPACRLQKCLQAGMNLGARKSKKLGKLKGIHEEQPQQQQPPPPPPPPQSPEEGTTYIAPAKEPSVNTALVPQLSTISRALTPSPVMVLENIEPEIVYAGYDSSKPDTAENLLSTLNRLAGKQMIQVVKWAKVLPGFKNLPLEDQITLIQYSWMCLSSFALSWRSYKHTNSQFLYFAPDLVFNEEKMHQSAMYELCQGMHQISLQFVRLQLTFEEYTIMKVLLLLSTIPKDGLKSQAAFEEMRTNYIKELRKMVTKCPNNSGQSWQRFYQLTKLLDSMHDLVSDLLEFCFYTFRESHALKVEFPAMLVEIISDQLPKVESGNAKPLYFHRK
Put plainly: Competitive binding affinity to mineralocorticoid receptor (unknown origin) expressed in baculovirus-infected cell system after 1 hr by fluorescence polarization assay in presence of tetramethylrhodamine-labeled dexamethasone. An outline of the steps: (§2)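 Lysates of baculovirus-infected insect cells co-expressing receptor with HSP-70, HSP-90 and p23 (GR diluted 300-fold, MR 17-fold). Probe 5 nM tetramethylrhodamine-dexamethasone in TES/KCl/molybdate/EDTA/CHAPS/glycerol/DTT buffer, pH 7.4, 1% DMSO. 1 h at room temperature in the dark; fluorescence polarization read (ex 550/em 580 nm). Background set with 2 μM dexamethasone. IC50 from duplicate 11-point curves, four-parameter fit, mean of at least two determinations.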
(In general: Polarisation of emitted light reports the rotation of a fluorescent probe.)

A further assay concerns the target T4, Progesterone receptor (Homo sapiens, UniProt P06401).
T4 sequence (P06401 whole entry): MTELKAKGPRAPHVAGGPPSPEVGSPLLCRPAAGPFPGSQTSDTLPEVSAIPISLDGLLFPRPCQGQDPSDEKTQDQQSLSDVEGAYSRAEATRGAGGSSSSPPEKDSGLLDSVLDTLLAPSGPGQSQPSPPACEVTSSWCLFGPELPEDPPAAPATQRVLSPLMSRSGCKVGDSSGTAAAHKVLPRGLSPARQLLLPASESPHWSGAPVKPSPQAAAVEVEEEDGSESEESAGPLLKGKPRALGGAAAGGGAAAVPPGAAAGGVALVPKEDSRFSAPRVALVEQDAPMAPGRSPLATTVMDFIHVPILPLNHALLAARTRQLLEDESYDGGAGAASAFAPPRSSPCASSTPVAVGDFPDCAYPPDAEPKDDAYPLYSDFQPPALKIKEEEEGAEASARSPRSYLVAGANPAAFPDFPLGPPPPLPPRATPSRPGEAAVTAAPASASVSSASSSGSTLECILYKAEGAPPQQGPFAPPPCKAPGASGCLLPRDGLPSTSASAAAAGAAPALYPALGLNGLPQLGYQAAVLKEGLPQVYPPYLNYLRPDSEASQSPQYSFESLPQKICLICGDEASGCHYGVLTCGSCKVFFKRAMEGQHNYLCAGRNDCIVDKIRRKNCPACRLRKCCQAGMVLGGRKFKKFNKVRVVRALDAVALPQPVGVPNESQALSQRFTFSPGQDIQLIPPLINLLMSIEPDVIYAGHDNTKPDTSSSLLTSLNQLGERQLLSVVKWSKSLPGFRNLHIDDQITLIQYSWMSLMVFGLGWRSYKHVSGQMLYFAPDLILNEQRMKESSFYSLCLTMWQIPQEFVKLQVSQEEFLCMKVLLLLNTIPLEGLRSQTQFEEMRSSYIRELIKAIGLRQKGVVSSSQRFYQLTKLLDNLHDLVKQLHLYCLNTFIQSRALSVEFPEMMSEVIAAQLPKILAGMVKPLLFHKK
Put plainly: Competitive binding affinity to progesterone receptor (unknown origin) expressed in baculovirus-infected cell system after 1 hr by fluorescence polarization assay in presence of tetramethylrhodamine-labeled RU-486. An outline of the steps:
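PR from lysate of insect cells infected with receptor baculovirus alone, diluted 13-fold. Probe 5 nM tetramethylrhodamine-labeled RU-486 in pH 7.4 TES/KCl/molybdate buffer with 1% DMSO. 1 h at room temperature in the dark, then fluorescence polarization (ex 550/em 580 nm). Background set with 2 μM RU-486. IC50 from duplicate 11-point curves, four-parameter logistic fit, mean of at least two determinations.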

Assay [5] has as its target T2, Glucocorticoid receptor. Briefly: Competitive binding affinity to glucocorticoid receptor (unknown origin) expressed in baculovirus-infected cell system after 1 hr by fluorescence polarization assay in presence of tetramethylrhodamine-labeled dexamethasone. In a few lines:
as §2

Molecules are shown by their SMILES.

A word on the Emax: it is the maximal effect, on the per cent scale that the assay sets. For orientation: IC50 means the concentration that inhibits the measured activity by half. For the compound `COc1ccc(F)cc1C(C)(C)CC(O)(Cc1cc2ncncc2[nH]1)C(F)(F)F` (racemic), the maximal response (Emax) in assay [1] was 85%; in assay [2], 5%. For the same compound, the IC50 was 21 nM at Glucocorticoid receptor [3], above 2000 nM in assay [4], above 2000 nM on Progesterone receptor and 9 nM at Glucocorticoid receptor [5].

(Values after ChEMBL document CHEMBL3124926, “Identification of highly efficacious glucocorticoid receptor agonists with a potential for reduced clinical bone side effects” (J Med Chem, 2014).)
